In ChEMBL document CHEMBL2040727, “Substituted thiazoles VI. Synthesis and antitumor activity of new 2-acetamido- and 2 or 3-propanamido-thiazole analogs” (2012):

How the values were obtained:
Format in all cases: functional
BT-549 = assay: Growth inhibition of human BT549 cells at 10 uM after 48 hrs by coulter counter analysis; details: BT-549, 48 h, read-out: GI
Procedure, shortened: (§1)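 Single-dose NCI 60-line panel screen of test compounds. Cells grown in RPMI 1640 with 10% FBS. Compounds dissolved in DMSO, then diluted in phosphate buffer saline (final DMSO below 1%). Wells run in duplicate at 6 × 10⁴ cells/ml. Controls held PBS and DMSO at matching dilutions. Incubation 48 h at 37 °C under humidified 5% CO2. Cells diluted tenfold in saline and counted by Coulter counter. Percent growth inhibition taken from mean-graph of treated-cell growth.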

T47D = assay: Growth inhibition of human T47D cells at 10 uM after 48 hrs by coulter counter analysis; details: read-out: GI
Procedure, shortened: (§2)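 Single-dose screen in the NCI 60 cell line panel. Cells grown in RPMI 1640 with 10% FBS. Compounds dissolved in DMSO and diluted in phosphate buffered saline, final DMSO under 1%. Duplicate wells seeded from culture at 6 × 10⁴ cells/ml. Incubated 48 h at 37 °C, humidified, 5% CO2. Cells diluted tenfold in saline and Coulter-counted. Percent growth inhibition computed against PBS/DMSO controls.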

K562 = assay: Growth inhibition of human K562 cells at 10 uM after 48 hrs by coulter counter analysis; details: K562, 48 h, read-out: GI; procedure, shortened: as §1
HCC 2998 = assay: Growth inhibition of human HCC2998 cells at 10 uM after 48 hrs by coulter counter analysis; details: HCC 2998, 48 h, read-out: GI; procedure, shortened: as §1
HCT-15 = assay: Growth inhibition of human HCT15 cells at 10 uM after 48 hrs by coulter counter analysis; details: HCT-15, 48 h, read-out: GI; procedure, shortened: as §1
SF-539 = assay: Growth inhibition of human SF539 cells at 10 uM after 48 hrs by coulter counter analysis; details: SF-539, 48 h, read-out: GI; procedure, shortened: as §1
LOX IMVI = assay: Growth inhibition of human LOXIMVI cells at 10 uM after 48 hrs by coulter counter analysis; details: read-out: GI; procedure, shortened: as §1
SW-620 = assay: Growth inhibition of human SW620 cells at 10 uM after 48 hrs by coulter counter analysis; details: SW-620, 48 h, read-out: GI; procedure, shortened: as §2
RPMI-8226 = assay: Growth inhibition of human RPMI8226 cells at 10 uM after 48 hrs by coulter counter analysis; details: RPMI-8226, 48 h, read-out: GI; procedure, shortened: as §1
[1] = Growth inhibition of human Hs 578T cells at 10 uM after 48 hrs by coulter counter analysis; details: read-out: GI; procedure, shortened: as §1
RXF 393 = assay: Growth inhibition of human RXF393 cells at 10 uM after 48 hrs by coulter counter analysis; details: RXF 393, 48 h, read-out: GI; procedure, shortened: as §1
CAKI-1 = assay: Growth inhibition of human Caki1 cells at 10 uM after 48 hrs by coulter counter analysis; details: CAKI-1, 48 h, read-out: GI; procedure, shortened: as §1
SK-MEL-5 = assay: Growth inhibition of human SK-MEL-5 cells at 10 uM after 48 hrs by coulter counter analysis; details: SK-MEL-5, 48 h, read-out: GI; procedure, shortened: as §1
A498 = assay: Growth inhibition of human A498 cells at 10 uM after 48 hrs by coulter counter analysis; details: A498, 48 h, read-out: GI; procedure, shortened: as §1
MDA-MB-468 = assay: Growth inhibition of human MDA-MB-468 cells at 10 uM after 48 hrs by coulter counter analysis; details: MDA-MB-468, 48 h, read-out: GI; procedure, shortened: as §1
NCI-H226 = assay: Growth inhibition of human NCI-H226 cells at 10 uM after 48 hrs by coulter counter analysis; details: NCI-H226, 48 h, read-out: GI; procedure, shortened: as §1
SK-MEL-28 = assay: Growth inhibition of human SK-MEL-28 cells at 10 uM after 48 hrs by coulter counter analysis; details: SK-MEL-28, 48 h, read-out: GI; procedure, shortened: as §1
OVCAR-8 = assay: Growth inhibition of human OVCAR8 cells at 10 uM after 48 hrs by coulter counter analysis; details: OVCAR-8, 48 h, read-out: GI; procedure, shortened: as §1
NCI-H23 = assay: Growth inhibition of human NCI-H23 cells at 10 uM after 48 hrs by coulter counter analysis; details: NCI-H23, 48 h, read-out: GI; procedure, shortened: as §1
IGROV-1 = assay: Growth inhibition of human IGROV1 cells at 10 uM after 48 hrs by coulter counter analysis; details: IGROV-1, 48 h, read-out: GI; procedure, shortened: as §1
Malme-3M = assay: Growth inhibition of human MALME-3M cells at 10 uM after 48 hrs by coulter counter analysis; details: read-out: GI; procedure, shortened: as §1
MDA-MB-435 = assay: Growth inhibition of human MDA-MB-435 cells at 10 uM after 48 hrs by coulter counter analysis; details: MDA-MB-435, 48 h, read-out: GI; procedure, shortened: as §1
MDA-MB-231 = assay: Growth inhibition of human MDA-MB-231 cells at 10 uM after 48 hrs by coulter counter analysis; details: MDA-MB-231, 48 h, read-out: GI; procedure, shortened: as §1
SN12C = assay: Growth inhibition of human SN12C cells at 10 uM after 48 hrs by coulter counter analysis; details: read-out: GI; procedure, shortened: as §1
OVCAR-5 = assay: Growth inhibition of human OVCAR5 cells at 10 uM after 48 hrs by coulter counter analysis; details: OVCAR-5, 48 h, read-out: GI; procedure, shortened: as §1
UACC-62 = assay: Growth inhibition of human UACC62 cells at 10 uM after 48 hrs by coulter counter analysis; details: UACC-62, 48 h, read-out: GI; procedure, shortened: as §2
786-0 = assay: Growth inhibition of human 786-0 cells at 10 uM after 48 hrs by coulter counter analysis; details: 786-0, 48 h, read-out: GI; procedure, shortened: as §1
HT-29 = assay: Growth inhibition of human HT-29 cells at 10 uM after 48 hrs by coulter counter analysis; details: HT-29, 48 h, read-out: GI; procedure, shortened: as §1
CCRF-CEM = assay: Growth inhibition of human CCRF-CEM cells at 10 uM after 48 hrs by coulter counter analysis; details: read-out: GI; procedure, shortened: as §1
OVCAR-4 = assay: Growth inhibition of human OVCAR4 cells at 10 uM after 48 hrs by coulter counter analysis; details: OVCAR-4, 48 h, read-out: GI; procedure, shortened: as §1
UO-31 = assay: Growth inhibition of human UO31 cells at 10 uM after 48 hrs by coulter counter analysis; details: UO-31, 48 h, read-out: GI; procedure, shortened: as §2
HOP-62 = assay: Growth inhibition of human HOP62 cells at 10 uM after 48 hrs by coulter counter analysis; details: HOP-62, 48 h, read-out: GI; procedure, shortened: as §1
SF-268 = assay: Growth inhibition of human SF268 cells at 10 uM after 48 hrs by coulter counter analysis; details: SF-268, 48 h, read-out: GI; procedure, shortened: as §1
PC-3 = assay: Growth inhibition of human PC3 cells at 10 uM after 48 hrs by coulter counter analysis; details: PC-3, 48 h, read-out: GI; procedure, shortened: as §1
NCI-H322M = assay: Growth inhibition of human NCI-H322M cells at 10 uM after 48 hrs by coulter counter analysis; details: read-out: GI; procedure, shortened: as §1

Compound	inhibition of growth at 10 µM (BT-549) [%]	inhibition of growth at 10 µM (T47D) [%]	inhibition of growth at 10 µM (K562) [%]	inhibition of growth at 10 µM (HCC 2998) [%]	inhibition of growth at 10 µM (HCT-15) [%]	inhibition of growth at 10 µM (SF-539) [%]	inhibition of growth at 10 µM (LOX IMVI) [%]	inhibition of growth at 10 µM (SW-620) [%]	inhibition of growth at 10 µM (RPMI-8226) [%]	inhibition of growth at 10 µM [1] [%]	inhibition of growth at 10 µM (RXF 393) [%]	inhibition of growth at 10 µM (CAKI-1) [%]	inhibition of growth at 10 µM (SK-MEL-5) [%]	inhibition of growth at 10 µM (A498) [%]	inhibition of growth at 10 µM (MDA-MB-468) [%]	inhibition of growth at 10 µM (NCI-H226) [%]	inhibition of growth at 10 µM (SK-MEL-28) [%]	inhibition of growth at 10 µM (OVCAR-8) [%]	inhibition of growth at 10 µM (NCI-H23) [%]	inhibition of growth at 10 µM (IGROV-1) [%]	also measured
CCOC(=O)c1sc(NC(=O)CCN2CCOCC2)nc1C	< 10	< 10	< 10	< 10	< 10	< 10	< 10	< 10	< 10	< 10	< 10	< 10	< 10	< 10	< 10	< 10	< 10	< 10	< 10	< 10	inhibition of growth at 10 µM (Malme-3M): < 10%; inhibition of growth at 10 µM (MDA-MB-435): < 10%; inhibition of growth at 10 µM (MDA-MB-231): < 10%; inhibition of growth at 10 µM (SN12C): < 10%; inhibition of growth at 10 µM (OVCAR-5): < 10%; inhibition of growth at 10 µM (UACC-62): < 10%; inhibition of growth at 10 µM (786-0): < 10%; inhibition of growth at 10 µM (HT-29): < 10%; inhibition of growth at 10 µM (CCRF-CEM): < 10%; inhibition of growth at 10 µM (OVCAR-4): < 10%; inhibition of growth at 10 µM (UO-31): 10.6%; inhibition of growth at 10 µM (HOP-62): < 10%; inhibition of growth at 10 µM (SF-268): < 10%; inhibition of growth at 10 µM (PC-3): < 10%; inhibition of growth at 10 µM (NCI-H322M): < 10%
CCOC(=O)c1sc(NC(=O)CCN2CCN(C)CC2)nc1C	< 10	< 10	< 10	< 10	< 10	< 10	15.5	< 10	< 10	< 10	< 10	12.5	< 10	< 10	25.2	< 10	< 10	< 10	< 10	< 10	inhibition of growth at 10 µM (Malme-3M): < 10%; inhibition of growth at 10 µM (MDA-MB-435): < 10%; inhibition of growth at 10 µM (MDA-MB-231): < 10%; inhibition of growth at 10 µM (SN12C): < 10%; inhibition of growth at 10 µM (OVCAR-5): < 10%; inhibition of growth at 10 µM (UACC-62): < 10%; inhibition of growth at 10 µM (786-0): < 10%; inhibition of growth at 10 µM (HT-29): < 10%; inhibition of growth at 10 µM (CCRF-CEM): 96.2%; inhibition of growth at 10 µM (OVCAR-4): < 10%; inhibition of growth at 10 µM (UO-31): 19.3%; inhibition of growth at 10 µM (HOP-62): < 10%; inhibition of growth at 10 µM (SF-268): < 10%; inhibition of growth at 10 µM (PC-3): < 10%; inhibition of growth at 10 µM (NCI-H322M): < 10%
CCOC(=O)c1sc(NC(=O)CCN2CCN(c3ccccc3)CC2)nc1C	< 10	< 10	< 10	< 10	< 10	< 10	< 10	< 10	< 10	< 10	< 10	< 10	< 10	12.8	< 10	< 10	< 10	< 10	< 10	< 10	inhibition of growth at 10 µM (Malme-3M): 12%; inhibition of growth at 10 µM (MDA-MB-435): < 10%; inhibition of growth at 10 µM (MDA-MB-231): < 10%; inhibition of growth at 10 µM (SN12C): < 10%; inhibition of growth at 10 µM (OVCAR-5): < 10%; inhibition of growth at 10 µM (UACC-62): < 10%; inhibition of growth at 10 µM (786-0): < 10%; inhibition of growth at 10 µM (HT-29): < 10%; inhibition of growth at 10 µM (CCRF-CEM): < 10%; inhibition of growth at 10 µM (OVCAR-4): < 10%; inhibition of growth at 10 µM (UO-31): 19.7%; inhibition of growth at 10 µM (HOP-62): < 10%; inhibition of growth at 10 µM (SF-268): < 10%; inhibition of growth at 10 µM (PC-3): < 10%; inhibition of growth at 10 µM (NCI-H322M): < 10%
